In ChEMBL document CHEMBL1275449, “Potent in vitro antifungal activities of naturally occurring acetylenic acids” (Antimicrob Agents Chemother, 2008):
Values after ≈ are worked out from the molar mass of the structure shown. Active and inactive are the calls of the source. The calls are words filed in the database; no cut-off is given here.

Columns and labels:
Cryptococcus neoformans [1] = test: Antifungal activity against Cryptococcus neoformans ATCC 90113 after 72 hrs by CLSI method; type: functional, organism-based; conditions: ATCC 90113, 72 h
How it was run: (§1)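 SD broth replaced RPMI because growth in RPMI was poor; other CLSI conditions were kept. Inoculum was 1.5 × 10³ CFU/ml from colonies on SD agar, checked by plating. Twofold serial dilutions (11 concentrations) in 20% DMSO-saline were tested in duplicate. OD530 was read before and after incubation at 35°C for 72 h. Percent growth gave IC50; the MIC is the lowest concentration with no detectable growth.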

Candida albicans [2] = test: Antifungal activity against Candida albicans ATCC 200955 after 48 hrs by CLSI method; type: functional, organism-based; conditions: ATCC 200955, 48 h
How it was run: (§2)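 CLSI broth microdilution. Colonies from 24–72 h SD agar suspended in saline and sized by OD630 standard curve. Inoculum 1.5 × 10³ CFU/ml (final) in RPMI 1640 (0.2% dextrose, 0.03% glutamine, 0.165 M MOPS, pH 7.0). Twofold dilutions (11 levels) from 20% DMSO-saline, in duplicate. 35°C for 48 h, OD530 read before and after. IC50 fitted from % growth. MIC: no detectable growth. MFC: subculture onto SD agar.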

Aspergillus fumigatus [3] = test: Antifungal activity against Aspergillus fumigatus ATCC 90906 after 48 h by CLSI method; conditions: ATCC 90906, 48 h
Candida albicans [4] = test: Antifungal activity against Fluconazole resistant Candida albicans clinical isolate 17 after 48 hrs by CLSI method; type: functional, organism-based; how it was run: as §2
Trichophyton rubrum [5] = test: Antifungal activity against Trichophyton rubrum ATCC MYA-4438 by CLSI method; type: functional, organism-based
How it was run: (§3)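 Growth scraped from 1- to 6-week-old potato dextrose slants and filtered through Miracloth. Diluted in 5% Alamar blue-RPMI 1640 (MOPS pH 7.0) to 2.7 × 10⁴ CFU/ml. Eleven twofold dilutions in duplicate. Fluorescence at 544 nm excitation/590 nm emission read before and after 35°C, 5 days. IC50 fitted from percent growth. MIC taken as no detectable growth; MFC from clear or blue wells plated on PD agar.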

Aspergillus niger = test: Antifungal activity against Aspergillus niger ATCC 16404 at 16.5 uM after 48 hrs by CLSI method; type: functional, organism-based
Candida tropicalis = test: Antifungal activity against Candida tropicalis ATCC 750 after 48 hrs by CLSI method; type: functional, organism-based; conditions: ATCC 750, 48 h
How it was run: (§4)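 Yeast suspensions made from 3-5 colonies off 24-72 h SD agar plates in saline. They were diluted by OD630 standard curve in RPMI 1640 (0.2% dextrose, 0.03% glutamine, 0.165 M MOPS, pH 7.0) to 1.5 × 10³ CFU/ml. Twofold dilutions (11 concentrations, 20% DMSO-saline) run in duplicate. OD530 read before and after 35°C, 48 h. Line values are top test concentrations; no-growth endpoints give MIC/MFC.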

Aspergillus fumigatus [6] = test: Antifungal activity against Aspergillus fumigatus ATCC 90906 at 16.5 uM after 48 hrs by CLSI method; type: functional, organism-based
Candida albicans [7] = test: Antifungal activity against Candida albicans ATCC 90028 after 48 hrs by CLSI method; type: functional, organism-based; conditions: ATCC 90028, 48 h; how it was run: as §2
Cryptococcus neoformans [8] = test: Antifungal activity against Cryptococcus neoformans ATCC 66031 after 72 hrs by CLSI method; type: functional, organism-based; conditions: ATCC 66031, 72 h; how it was run: as §1
Candida albicans [9] = test: Antifungal activity against Fluconazole resistant Candida albicans clinical isolate 1 after 48 hrs by CLSI method; type: functional, organism-based; how it was run: as §2
[10] = system: Trichophyton mentagrophytes; test: Antifungal activity against Trichophyton mentagrophytes ATCC 9533 by CLSI method; type: functional, organism-based; how it was run: as §3
Candida parapsilosis [11] = test: Antifungal activity against Candida parapsilosis ATCC 22019 after 48 hrs by CLSI method; type: functional, organism-based; conditions: Lodderomyces parapsilosis, ATCC 22019, 48 h; how it was run: as §4
[12] = system: Trichophyton mentagrophytes; test: Antifungal activity against Trichophyton mentagrophytes ATCC MYA-4439 by CLSI method; type: functional, organism-based; how it was run: as §3
Pichia kudriavzevii = test: Antifungal activity against Candida krusei ATCC 6258 after 48 hrs by CLSI method; type: functional, organism-based; conditions: ATCC 6258, 48 h
How it was run: (§5)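 Candida inocula came from 24–72-h SD agar colonies suspended in saline. They were diluted by OD630 standard curve into RPMI 1640 (0.2% dextrose, 0.03% glutamine, 0.165 M MOPS, pH 7.0) to 1.5 × 10³ CFU/ml. Compounds were run as 11 twofold dilutions in 20% DMSO-saline, in duplicate, at 35°C for 48 h, with OD530 read before and after. Percent growth at the top concentration, IC50, MIC, and MFC (SD agar plating) were derived.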

Candida albicans [13] = test: Antifungal activity against Candida albicans ATCC 60193 after 48 hrs by CLSI method; type: functional, organism-based; conditions: ATCC 60193, 48 h; how it was run: as §2
Candida albicans [14] = test: Antifungal activity against Candida albicans ATCC 14053 after 48 hrs by CLSI method; type: functional, organism-based; conditions: ATCC 14053, 48 h; how it was run: as §2
Trichophyton rubrum [15] = test: Antifungal activity against Trichophyton rubrum ATCC MYA-4438 at 16.5 uM after 5 days by CLSI method; type: functional, organism-based
Aspergillus flavus = test: Antifungal activity against Aspergillus flavus ATCC 204304 at 16.5 uM after 48 hrs by CLSI method; type: functional, organism-based
[16] = system: Trichophyton mentagrophytes; test: Antifungal activity against Trichophyton mentagrophytes ATCC 9533 at 16.5 uM after 5 days by CLSI method; type: functional, organism-based
Candida albicans [17] = test: Antifungal activity against Candida albicans ATCC 32354 after 48 hrs by CLSI method; type: functional, organism-based; conditions: ATCC 32354, 48 h; how it was run: as §2
Candida parapsilosis [18] = test: Antifungal activity against Candida parapsilosis ATCC 22019 at 16.5 uM after 48 hrs by CLSI method; type: functional, organism-based; how it was run: as §4
Trichophyton rubrum [19] = test: Antifungal activity against Trichophyton rubrum ATCC 10218 at 16.5 uM after 5 days by CLSI method; type: functional, organism-based
[20] = system: Trichophyton mentagrophytes; test: Antifungal activity against Trichophyton mentagrophytes ATCC MYA-4439 at 16.5 uM after 5 days by CLSI method; type: functional, organism-based
Nakaseomyces glabratus = test: Antifungal activity against Candida glabrata ATCC 90030 after 48 hrs by CLSI methodCandida glabrata; type: functional, organism-based; conditions: ATCC 90030, 48 h; how it was run: as §5
Aspergillus fumigatus [21] = test: Antifungal activity against Aspergillus fumigatus ATCC 204305 at 16.5 uM after 48 hrs by CLSI method; type: functional, organism-based

## CC[C@H](C)C[C@H](C)CCCCCCCCC(=O)N[C@H]1C[C@@H](O)[C@@H](NCCN)NC(=O)[C@@H]2[C@@H](O)CCN2C(=O)[C@H]([C@H](O)CCN)NC(=O)[C@H]([C@H](O)[C@@H](O)c2ccc(O)cc2)NC(=O)[C@@H]2C[C@@H](O)CN2C(=O)[C@H]([C@@H](C)O)NC1=O [CASPOFUNGIN]
Cryptococcus neoformans [1]
  IC50: 400 nM
  MFC: 2.1 µM (≈ 2.3 µg/mL)
  MIC: 1 µM (≈ 1.09 µg/mL)
Candida albicans [2]
  IC50: 50 nM
  MFC: 0.13 µM (≈ 0.142 µg/mL)
  MIC: 0.13 µM (≈ 0.142 µg/mL)
Aspergillus fumigatus [3]
  IC50: 200 nM
  MIC: 16.5 µM (≈ 18 µg/mL)
Candida albicans [4]
  IC50: 40 nM
  MFC: 0.26 µM (≈ 0.284 µg/mL)
  MIC: 0.13 µM (≈ 0.142 µg/mL)
Trichophyton rubrum [5]
  IC50: 60 nM
  MIC: 0.1 µM (≈ 0.109 µg/mL)
Aspergillus niger
  Activity: inactive
Candida tropicalis
  IC50: 60 nM
  MFC: 0.26 µM (≈ 0.284 µg/mL)
  MIC: 0.1 µM (≈ 0.109 µg/mL)
Aspergillus fumigatus [6]
  Activity: inactive
Candida albicans [7]
  IC50: 60 nM
  MFC: 0.26 µM (≈ 0.284 µg/mL)
  MIC: 0.19 µM (≈ 0.208 µg/mL)
Cryptococcus neoformans [8]
  IC50: 100 nM
  MFC: 1 µM (≈ 1.09 µg/mL)
  MIC: 0.5 µM (≈ 0.547 µg/mL)
Candida albicans [9]
  IC50: 50 nM
  MFC: 0.26 µM (≈ 0.284 µg/mL)
  MIC: 0.1 µM (≈ 0.109 µg/mL)
[10]
  IC50: 300 nM
Candida parapsilosis [11]
  IC50: 200 nM
  MIC: 0.5 µM (≈ 0.547 µg/mL)
[12]
  IC50: 200 nM
Pichia kudriavzevii
  IC50: 100 nM
  MFC: 1 µM (≈ 1.09 µg/mL)
  MIC: 0.4 µM (≈ 0.437 µg/mL)
Candida albicans [13]
  IC50: 30 nM
  MFC: 0.52 µM (≈ 0.569 µg/mL)
  MIC: 0.1 µM (≈ 0.109 µg/mL)
Candida albicans [14]
  IC50: 50 nM
  MFC: 0.26 µM (≈ 0.284 µg/mL)
  MIC: 0.1 µM (≈ 0.109 µg/mL)
Trichophyton rubrum [15]
  Activity: inactive
Aspergillus flavus
  Activity: inactive
[16]
  Activity: inactive
Candida albicans [17]
  IC50: 70 nM
  MFC: 1.03 µM (≈ 1.13 µg/mL)
  MIC: 0.13 µM (≈ 0.142 µg/mL)
Candida parapsilosis [18]
  Activity: inactive
Trichophyton rubrum [19]
  Activity: inactive
[20]
  Activity: inactive
Nakaseomyces glabratus
  IC50: 50 nM
  MFC: 0.26 µM (≈ 0.284 µg/mL)
  MIC: 0.13 µM (≈ 0.142 µg/mL)
Aspergillus fumigatus [21]
  Activity: inactive
